Ends that are not written are not given here. Peptide text beside a SMILES is read from it.
What was measured:
[1] = biological target: Gβγ stimulation of Gαs-stimulated AC2 (Homo sapiens, UniProt P59768+P62873); assay: Adenylyl cyclase activity assay, Gβγ stimulation of Gαs-stimulated AC2; format: biochemical, Rat; details: for Gαs/Gβγ stimulation % Max Inhibition: Gβγ stimulation of Gαs-stimulated AC2, cAMP level at 300 μM peptide, peptides 46 nM to 300 μM
Summary of the method: (§1)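 AC2 came from membranes of Hi5 insect cells infected with recombinant AC2 baculovirus. Stimulants were constitutively active Gαs (Q227L) and Gβγ (Gβ1/His-Gγ2) purified from Hi5 cells. Peptides were tested from 46 nM to 300 μM, pre-incubated with membranes or G proteins, and run alongside control conditions. cAMP was measured radiometrically ([α-32P]ATP→[32P]cAMP) or by Lance kit. Duplicates were used, each repeated ≥2 times. IC50 came from non-linear regression.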

Gαs-stimulated AC2 = Gαs-stimulated AC2 (Rattus norvegicus, UniProt P26769); assay: Adenylyl cyclase activity assay, Gαs stimulation of AC2; format: biochemical
Summary of the method: as §1

Gβγ = Gβγ (Homo sapiens, UniProt P59768+P62873); format: binding
Summary of the method: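 Biotinylated test peptides were captured on a streptavidin chip (Biacore 2000). Gβγ in 25 mM HEPES pH 8.0 was flowed over at 12.5, 25, 50, 100 and 200 nM at 20 μL/min. KD was obtained by fitting the sensorgrams in Biaevaluation, and residual plots were used to judge the fit.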

AC2 = AC2 (Rattus norvegicus, UniProt P26769); assay: Adenylyl cyclase activity assay, basal AC2 activity in Hi5 membranes; format: biochemical
Summary of the method: as §1

Chain of Gαs-stimulated AC2 (P26769 whole entry): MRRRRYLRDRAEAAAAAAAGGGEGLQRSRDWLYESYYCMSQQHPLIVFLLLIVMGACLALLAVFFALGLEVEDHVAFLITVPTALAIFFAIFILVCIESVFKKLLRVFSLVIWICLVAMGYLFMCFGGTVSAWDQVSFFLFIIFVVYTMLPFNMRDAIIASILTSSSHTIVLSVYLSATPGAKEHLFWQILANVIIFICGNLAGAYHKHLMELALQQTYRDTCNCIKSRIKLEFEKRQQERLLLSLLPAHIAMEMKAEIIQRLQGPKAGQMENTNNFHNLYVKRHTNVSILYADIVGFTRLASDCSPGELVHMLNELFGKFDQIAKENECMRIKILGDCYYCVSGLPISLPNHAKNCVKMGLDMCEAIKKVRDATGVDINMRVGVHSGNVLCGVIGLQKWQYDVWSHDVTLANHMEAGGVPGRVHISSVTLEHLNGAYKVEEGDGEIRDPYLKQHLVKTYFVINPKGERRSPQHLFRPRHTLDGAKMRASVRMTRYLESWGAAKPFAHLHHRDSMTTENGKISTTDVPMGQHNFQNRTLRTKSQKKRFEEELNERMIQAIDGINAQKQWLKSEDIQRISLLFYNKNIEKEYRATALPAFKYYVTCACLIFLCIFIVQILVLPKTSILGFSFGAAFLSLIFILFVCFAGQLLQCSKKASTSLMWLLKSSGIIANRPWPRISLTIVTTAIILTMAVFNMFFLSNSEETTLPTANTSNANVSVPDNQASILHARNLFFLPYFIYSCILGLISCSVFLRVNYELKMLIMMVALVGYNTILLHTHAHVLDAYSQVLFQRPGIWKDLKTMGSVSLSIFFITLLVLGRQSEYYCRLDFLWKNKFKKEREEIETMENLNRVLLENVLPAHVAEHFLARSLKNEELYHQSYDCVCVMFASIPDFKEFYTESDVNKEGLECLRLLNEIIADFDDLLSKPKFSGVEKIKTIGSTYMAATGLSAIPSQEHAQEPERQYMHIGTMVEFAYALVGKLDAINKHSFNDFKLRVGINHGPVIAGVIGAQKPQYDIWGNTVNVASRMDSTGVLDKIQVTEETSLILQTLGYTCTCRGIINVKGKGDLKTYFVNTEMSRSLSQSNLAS
Chain of AC2 (P26769 whole entry): as above
Chain of Gβγ (P62873 2-340 limits assumed): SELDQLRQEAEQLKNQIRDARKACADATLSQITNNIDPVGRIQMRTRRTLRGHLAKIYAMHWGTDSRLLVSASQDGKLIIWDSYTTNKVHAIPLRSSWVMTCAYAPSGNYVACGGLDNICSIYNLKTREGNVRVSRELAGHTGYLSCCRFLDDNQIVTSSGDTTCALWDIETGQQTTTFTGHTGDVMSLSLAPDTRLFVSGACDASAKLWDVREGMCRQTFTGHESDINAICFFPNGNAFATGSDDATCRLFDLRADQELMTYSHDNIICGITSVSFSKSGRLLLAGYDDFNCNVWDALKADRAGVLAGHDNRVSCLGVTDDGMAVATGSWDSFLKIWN
Chain of Gβγ (P59768 2-68 limits assumed): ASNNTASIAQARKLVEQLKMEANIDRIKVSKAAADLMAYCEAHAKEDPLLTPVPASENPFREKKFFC
Chain of Gβγ stimulation of Gαs-stimulated AC2 (P62873 2-340 limits assumed): as the sequence (P62873 2-340 limits assumed) above
Chain of Gβγ stimulation of Gαs-stimulated AC2 (P59768 2-68 limits assumed): as the sequence (P59768 2-68 limits assumed) above

In the case of `CC[C@H](C)[C@H](NC(=O)[C@@H]1CCCN1C(=O)[C@H](CC(C)C)NC(=O)CNC(=O)[C@H](CO)NC(=O)[C@@H](NC(=O)[C@H](CS)NC(=O)[C@H](Cc1ccc(O)cc1)NC(=O)[C@H](Cc1ccc(O)cc1)NC(=O)[C@@H](N)CS)C(C)C)C(=O)N[C@@H](CO)C(=O)N[C@@H](CC(C)C)C(=O)N1CCC[C@H]1C(=O)N[C@@H](CC(N)=O)C(=O)N[C@@H](Cc1c[nH]cn1)C(=O)N[C@@H](C)C(=O)N[C@@H](CCCCN)C(=O)N[C@@H](CC(N)=O)C(=O)N[C@@H](CS)C(=O)N[C@H](C(=O)N[C@@H](CCCCN)C(=O)N[C@@H](CCSC)C(=O)O)C(C)C` [AC2 C1a (339-360)] (H-CYYCVSGLPISLPNHAKNCVKM-OH), the IC50 [1] is reported as 5.6 µM, the “Gαs/Gβγ stimulation % Max Inhibition” value ([1]; listed as C1a region) is reported as 88% and the IC50 (Gαs-stimulated AC2) is reported as 82.3 µM. The Kd (Gβγ) was 0.0405 ± 0.0063 µM and the IC50 (AC2) was 7.7 µM.

In the case of “ERMIQAIDGINAQKQWLKSEDIQR [AC2 C1b (554-577)]”, the IC50 [1] is reported as 12.2 µM, the “Gαs/Gβγ stimulation % Max Inhibition” value [1] is reported as 11.5% and the IC50 (Gαs-stimulated AC2) is reported as 36.7 µM. It also gave an IC50 (AC2) of 16.7 µM.

With “ISLLFYNKVLEKEYRATALPAFKYY [AC2 C1b (578-602)]” the IC50 [1] was 2.2 µM, the “Gαs/Gβγ stimulation % Max Inhibition” value [1] was 113.1% and the “Gαs/Gβγ stimulation % Max Inhibition” value ([1]; listed as C1b 578-602) was over 100%. The IC50 (Gαs-stimulated AC2) was 2.5 µM, the Kd (Gβγ) was 0.102 ± 0.014 µM and the IC50 (AC2) was 38.5 µM.

In the case of “MTRYLESWGAAKPFAHL [AC2 C1b (493-509), reference compound]”, the Kd (Gβγ) is reported as 0.0027 ± 0.0013 µM.

In the case of “MTTENGKISTTDVPMGQHNFQNRTLR-OH [AC2 C1b (515-541)]”, the “Binding to Gβγ (in words)” value (Gβγ; Biacore SPR, immobilized biotinylated peptide, Gβγ 12.5-200 nM) is reported as “did not interact with Gβγ”.

Compound “QEHAQEPERQYMHIGTMVEFAYALVGK [QEHA C2 (956-982), reference compound]” has a Kd (Gβγ) of 0.0139 ± 0.0088 µM.

In the case of “RYLESWGAAKPFAHLHHRDS [AC2 C1b (495-514)]”, the IC50 [1] is reported as 13.9 µM, the “Gαs/Gβγ stimulation % Max Inhibition” value [1] is reported as 67.0% and the IC50 (Gαs-stimulated AC2) is reported as 32.9 µM. It also gave a Kd (Gβγ) of 0.0047 ± 0.0017 µM and an IC50 (AC2) of over 100 µM.
